# Measured values from different studies.
SMILES,tested on,test,test system,conditions,endpoint,result
CC(C)(C)OC(=O)N[C@H]1CCN(c2cc(C(=O)NCC(=O)O)ccc2NC(=O)c2cc(Br)c(Br)[nH]2)C1,Enterococcus faecium,"microbial growth, broth dilution",ATCC35667,,MIC,> 32 µg/mL
Cc1cc(C)c(C#N)c(SCC(=O)Nc2ccccc2)n1,Trypanosoma brucei,"parasite growth, resazurin",,,EC50,> 64 µM
CC(C)(C)OC(=O)N1CCN(c2cc(C(=O)NCC(=O)O)ccc2NC(=O)c2cc(Br)c(Br)[nH]2)CC1,Enterococcus faecium,"microbial growth, broth dilution",ATCC35667,,MIC,> 32 µg/mL
Nc1ccc(/C=C/C(=O)N2CCc3c(oc4c(-c5ccc(F)cc5)cc(-c5ccc(C(=O)N6CCC(F)(F)CC6)nn5)cc34)C2)cn1,CFPAC-1,"cell growth or viability, CCK-8",,72 h,IC50,> 20 µM
Cc1[nH]c(C(=O)Nc2ccc(C(=O)NCC(=O)O)cc2N2CC[C@@H](N)C2)c(Cl)c1Cl.Cl,Enterococcus faecium,"microbial growth, broth dilution",ATCC35667,,MIC,> 32 µg/mL
O=C(O)c1ccc2c(c1)nc(Nc1cccc(Cl)c1)c1ccncc12,SK-MES-1,"cell growth or viability, resazurin",,48 h,IC50,6.9 µM
Cc1cc(C)c(C#N)c(SC2COc3ccccc3C2=O)n1 (stereo not drawn),Trypanosoma brucei,"parasite growth, resazurin",,,EC50,51.2 µM
COc1ccc2c(c1)c(=O)c(C(=O)N/N=C/c1ccc([N+](=O)[O-])s1)cn2Cc1ccccc1,Trypanosoma brucei,"parasite growth, resazurin",,72 h,EC50,0.41 µM
Cc1cc(C)c(C#N)c(SCC(=O)c2ccccn2)n1,Trypanosoma brucei,"parasite growth, resazurin",RHODESIENSE,,EC50,18 µM
Cc1[nH]c(C(=O)Nc2ccc(C(=O)NCC(=O)O)cc2N2CCN(C(=O)OC(C)(C)C)CC2)c(Cl)c1Cl,Enterococcus faecium,"microbial growth, broth dilution",ATCC35667,,MIC,> 32 µg/mL
Nc1ccc(/C=C/C(=O)N2CCc3c(oc4c(-c5ccc(F)cc5)cc(-c5ccc(C(=O)N6CCOCC6)nn5)cc34)C2)cn1,CFPAC-1,"cell growth or viability, CCK-8",,72 h,IC50,> 20 µM
Cn1nnc(-c2cccnc2SCC(=O)c2ccc(F)cc2)n1,Trypanosoma brucei,"parasite growth, resazurin",RHODESIENSE,,EC50,> 64 µM
NNC(=O)c1cn(Cc2ccccc2)c2ccc(Oc3ccccc3)cc2c1=O,Trypanosoma brucei,"parasite growth, resazurin",,72 h,EC50,0.43 µM
COc1ccnc(SCC(=O)c2ccccc2)c1C#N,Trypanosoma brucei,"parasite growth, resazurin",,,EC50,> 64 µM
C=CC(=O)NC1CCN(c2ncc3ncnc(Nc4ccc(Oc5ccc6c(c5)ncn6C)c(C)c4)c3n2)CC1,HCC95,cell growth or viability,,,EC50,2.07 µM
